The sample as a whole holds a higher share of hits than the screen did.
PostGolgi ctrl = growth inhibition of yeast control strain, primary screen, counter-screen for post-Golgi transport modulator project. efflux-deficient yeast background strain, growth absorbance A615, 16 h. inhibition, % at 10 µM. 98,000 compounds, 5% hits
Yeast lifespan up = compounds extending yeast replicative lifespan, primary screen, S. cerevisiae, OD615. S. cerevisiae growth with nicotinamide; deaD strain in restrictive glucose medium. inhibition of the nicotinamide effect, % at 10 µM. 130,000 compounds, 0.68% hits;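 active = inhibition above a set limit, placed 3 SD over the median of all compounds, cut at about 26% in these data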;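 also: 0% = nicotinamide-treated wells and 100% = cells grown without nicotinamide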
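System: DeaD-strain S. cerevisiae / Buffer or medium: CSMM-D, restrictive glucose (dextrose) synthetic minimal medium / Probe or stimulus: nicotinamide, 1.5 mM, co-present with compound / Compound: one concentration, 10 µM, DMSO 0.25% / Incubation: 48 h compound exposure at 30 °C, humidified / Technique: optical density (absorbance) at 615 nm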
Yeast growth inh = growth inhibitors of yeast BB579 in restrictive medium, primary screen, yeast lifespan-shortening project, S. cerevisiae. OD615, 48 h. inhibition, % at 10 µM. 140,000 compounds, 0.51% hits. AID 804, 2007;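 active = inhibition above a set limit, 3 SD over the mean compound inhibition, cut at about 44% in these data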
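Test system: Saccharomyces cerevisiae DeaD strain BB579, replicative lifespan model yeast | Buffer or medium: Restrictive CSMM-D medium | Doses: One dose, 10 µM compound with 0.25% DMSO | Incubation: 48 h exposure, 30 °C | Detection: Culture absorbance at 615 nm | Control set: Amphotericin B at 10 µg/mL as positive control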
PostGolgi yeast = phenotypic screen on post-Golgi transport, primary screen | inhibition, % at 10 µM | 98,000 compounds, 0.9% hits | AID 739, 2007 | post-Golgi transport phenotypic cell assay;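 also: yeast cells grown in 1536-well plates; yeast grown about 18 h at 30C before absorbance read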
Numbers without * were called inactive; . = no result given. Rule as the data show it, unless noted: active = inhibition above about 30%; inactive = the rest.

SMILES | PostGolgi ctrl | Yeast lifespan up | Yeast growth inh | PostGolgi yeast
CC1CCN(c2nc(Cl)nc(Nc3ccc([N+](=O)[O-])cc3)n2)CC1 | . | -2 | -44 | .
C=CCn1c(-c2cccnc2Cl)nc2cc(Cl)c(Cl)cc21 | 36* | -6 | -29 | -3
CCN1C(=O)CC(N2CCC(Nc3ccc(OC)cc3)CC2)C1=O (centres undefined) | -1 | -4 | -13 | -5
CC(=O)Nc1ccc(S(=O)(=O)Nc2nc(CN3CCOCC3)nc3sc4c(c23)CCCC4)cc1 | 11 | -4 | -49 | -6
Cc1ccc(S(=O)(=O)N2CCOCC2)cc1C(=O)N1c2ccccc2Sc2ccccc21 | 19 | 3 | -2 | 22
CCOc1ccc(-c2csc(/C(C#N)=C\c3ccc(O)c([N+](=O)[O-])c3)n2)cc1 | . | 7 | -45 | .
CC(NCc1ccc(N(C)C)cc1)C1CC2CCC1C2 (centres undefined) | 21 | 47* | -7 | -1
O=C(CCSc1ccc(Cl)c(Cl)c1)NC12CC3CC(CC(C3)C1)C2 | 39* | 7 | -38 | 1
Cc1ccc(C)c2c1cc(C)c1nnc(SCc3ccccn3)n12 | 90* | -7 | 14 | 36*
CCn1c(CSc2nc3ccccc3s2)nnc1SCC(=O)c1ccc(O)c(O)c1 | -17 | -7 | -62 | 19
c1csc(C2Nc3cccc4cccc(c34)N2)c1 | 32* | -2 | -46 | -10
N#C/C(C(N)=O)=c1/ccc2c(c1)N1C3=C(CCCC3)CC3CCCCC31N=2 (centres undefined) | 18 | 37* | -19 | 6
COc1ccccc1-c1ccc(C(=O)O)o1 | 18 | -8 | -18 | -3
CC(=O)Nc1ccc(Br)cc1C(=O)C(=O)O | . | -2 | 2 | .
Cc1ccc(Cl)cc1NC1=C/C(=N\S(=O)(=O)c2cccs2)c2ccccc2C1=O | 66* | 1 | -51 | 50*
O=C(O)c1cccc(Nc2nc(-c3cccnc3)nc3ccccc23)c1 | . | -1 | -7 | .
CC(C)(C)c1cc(C(c2cccnc2)N2CCN(CCO)CC2)cc(C(C)(C)C)c1O (centres undefined) | 19 | 18 | 96* | 3
COc1cnn(-c2ccccc2)c(=O)c1SCc1ccc(Cl)c(Cl)c1 | 60* | 3 | -14 | 2
COc1ccc(/C(O)=C/c2nc3ccc(C(=O)NCCc4cccc(C)c4)cc3[nH]c2=O)cc1OC | . | 3 | -29 | .
N#CC1=C(N)NC(SCc2ccccc2)=C(C#N)C12CCCCC2 | 91* | -6 | -27 | 103*
COc1ccc(CNC(=O)CN(Cc2ccc(Cl)cc2)S(=O)(=O)c2ccccc2)cc1 | 39* | 6 | -30 | -7
COc1ccc(N2CCN(CC(O)COc3ccc4c(c3)CCC4)CC2)cc1 (centres undefined) | 38* | -24 | -46 | 11
CNc1nc(SCc2ccccc2)nc(N2CCOCC2)n1 | 15 | -12 | -6 | 5
COc1ccc(S(=O)(=O)NCCOc2ccccc2)cc1OC | 33* | -15 | 10 | -7
COC(=O)NNC(=O)Cc1cccc2ccccc12 | . | 0 | -8 | .
SMILES | PostGolgi ctrl | Yeast lifespan up | Yeast growth inh | PostGolgi yeast
O=C(C1CCCN(S(=O)(=O)Cc2ccccc2)C1)N1CCC(Cc2ccccc2)CC1 (centres undefined) | 34* | -5 | -30 | 5
CNC(=O)CSc1nc2nc(C)cc(C)n2n1 | 2 | -7 | -51 | 0
C=CCN1C(=O)C(CC(=O)Nc2ccccc2)SC1=Nc1ccc(S(N)(=O)=O)cc1 (centres undefined) | -3 | -26 | -29 | 7
C=CCn1c(COc2ccc(Cl)cc2)nnc1SCc1ccc(C#N)cc1 | 41* | 6 | -57 | 47*
CNC(=S)N1N=C(c2ccc(Br)cc2)CC1c1ccc(Br)cc1 (centres undefined) | 33* | -14 | -50 | -11
O=c1cc(-c2ccccc2Cl)oc2ccc([N+](=O)[O-])c(O)c12 | . | 64* | -42 | .
COc1c(C)cc(Br)cc1C(=O)Nc1cccc(-c2nc3ncccc3o2)c1 | 41* | -9 | -20 | -7
CC(/C=C/c1cccs1)=C\C(=O)O | 32* | 22 | -3 | -9
O=[N+]([O-])c1ccc(Oc2ccc(F)cc2)c2ccncc12 | 30 | 47 | -45 | 16
Cc1[nH]c(=O)[nH]c(=O)c1NS(=O)(=O)c1ccccc1 | . | 11 | 0 | .
O=C(Nc1ccccn1)c1nc(-c2ccccc2)n(-c2ccccc2)n1 | . | 4 | -29 | .
COc1ccc2cc3cc(C(=O)NCCN4CCN(c5ccccc5F)CC4)oc3nc2c1 | 81* | -24 | -46 | 1
